High-throughput results deposited in PubChem BioAssay by several laboratories.
697 NFkB inh – inhibitors of the PMA/ionomycin-induced NF-kB reporter in 697 B cells; 697 B-cell NF-kB luciferase reporter, 16 h; inhibition, % at 4 µM; hit rate 0.33% among 330,000; AID 435022; in the data active means inhibition above about 35%
T cruzi inh – T. cruzi replication inhibition; T. cruzi beta-gal in NIH3T3, luminescence, 90 h; inhibition, % (concentration not given with the values); hit rate 1.4% among 300,000; AID 1885;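 active means mean inhibition across valid replicates above about 55%, limit read from the data; inconclusive means mean below that limit but half or more replicates reach it; inactive means mean below it, under half of replicates reach it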;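 further: signal also drops with host cell toxicity which is not excluded here; 0% = plate median of DMSO wells and 100% = zero luminescence signal; higher percent means less beta-gal luminescence so fewer parasites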
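System – NIH/3T3 host cells with β-galactosidase reporter T. cruzi · Doses – single 50 nL compound addition per well in DMSO · Reagent – 5000 T. cruzi trypomastigotes/well · Medium – Low-serum DMEM with 2% FBS · Timing – ≥90 h infection period, 3 h prior cell attachment · Evaluation – parasite load inhibition, % · Technique – GalScreen luminescence, 60 min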
GPR7 antag – blocks human GPR7 receptor signaling. P48145. GPR7-expressing cells, fluorescence antagonist assay. inhibition, % at 4.4 µM. hit rate 1.1% among 290,000. AID 1861; in the data active means inhibition above about 16%, passing the limit was not always enough;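 further: cells stimulated with the agonist NPW; 0% = agonist with vehicle and 100% = vehicle without agonist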
Target sequence (P48145 whole entry, looked up): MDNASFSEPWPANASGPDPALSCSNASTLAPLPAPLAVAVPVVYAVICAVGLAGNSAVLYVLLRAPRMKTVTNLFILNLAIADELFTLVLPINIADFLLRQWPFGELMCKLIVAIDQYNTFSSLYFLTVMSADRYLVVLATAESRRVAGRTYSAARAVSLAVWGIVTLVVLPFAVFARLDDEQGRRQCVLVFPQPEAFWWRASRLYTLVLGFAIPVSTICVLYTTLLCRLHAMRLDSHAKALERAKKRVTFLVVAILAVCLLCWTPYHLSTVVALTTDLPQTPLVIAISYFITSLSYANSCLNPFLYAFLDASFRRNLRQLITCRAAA
Jurkat NFkB inh – lowers PMA/ionomycin-induced NF-kB signal in Jurkat cells | AID 435003 | hit rate 0.53% among 330,000 | inhibition, % at 4 µM | PMA/ionomycin-induced NF-kB luciferase reporter, luminescence; in the data active means inhibition above about 50%
HSF1 activator – increases HSF-1 driven luciferase reporter signal; NIH3T3-HGL HSF-1 luciferase reporter, MG132, 8 h; 100% = twice DMSO control signal; activation, % at 9 µM; hit rate 1.7% among 300,000; AID 504408;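 active means mean replicate activation of at least 50% with a set share of replicates each reaching 50%; inconclusive means only one of those two conditions met; inactive means mean below 50% and too few replicates reaching it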;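 further: 0% = median of the neutral control wells and 100% = twice that signal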
HSF1 inhib – HSF1 inhibition. activity change, negative = inhibition, % at 7.5 µM (by protocol). NIH3T3-HGL HSE-luciferase, MG132-induced, luminescence 8 h; stronger effect = lower value. hit rate 0.77% among 300,000;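 active means more than half of replicate wells show activity change below -50%, luminescence cut by over half; inconclusive means some wells, but at most half, below -50%; inactive means no replicate well below -50%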;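 further: luciferase reports HSF-1 transcriptional activity via heat shock element; 0% = median of DMSO wells and -100% = zero luminescence signal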
Jurkat NFkB conf – lowers PMA/ionomycin-induced NF-kB signal in Jurkat cells. shares compounds with Jurkat NFkB inh. Jurkat NF-kB luciferase, 16 h. inhibition, % at 4 µM. hit rate 27% among 2,700;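 active means inhibition reaching about 45% at 4 µM in either replicate, limit read from the data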;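 further: plate controls were PMA/ionomycin stimulated DMSO wells for no effect and unstimulated DMSO wells for full effect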
An asterisk follows results filed as active; ? = inconclusive; / = no result given. Most compounds without a hit are left out; they make up all but 4.8% or so of the library.

SMILES | 697 NFkB inh | T cruzi inh | GPR7 antag | Jurkat NFkB inh | HSF1 activator | HSF1 inhib | Jurkat NFkB conf
CCOc1ccc(OCC)c(NC(=O)CN2CCN(c3cccc(C)c3)C(C)C2)c1 (stereo not given) | -20 | 44 | -1 | 58* | -50 | -37 | 19
COc1cc(/C=N/NS(=O)(=O)c2ccc(C)cc2)ccc1OCc1ccc(C(=O)O)cc1 | -9 | -17 | 4 | 63* | -78 | -75* | 28
Nc1ccc(N=Nc2ccccc2)c2cccnc12 | -85 | 28 | 3 | 84* | 82* | 53 | -2
CC1=Nc2ccccc2/C1=C\c1sc(Nc2ccc(C)cc2)nc1O | -22 | 29 | 19* | 53* | 19 | 10 | 61*
O=C(NCc1ccc(F)cc1)C1CCCN(S(=O)(=O)c2ccc(-n3cnnn3)cc2)C1 (stereo not given) | 15 | 2 | -3 | 23 | 17 | 10 | /
COc1c(O)c(=O)n2c3ccccc3c3ccnc1c32 | 22 | -5 | / | -4 | 13 | -1 | /
Cc1ccc(NS(=O)(=O)c2c(C)[nH]c(C)c2C(=O)N2CCCCC2)cc1Cl | 14 | 43 | -7 | -5 | 1 | -7 | /
COc1ccc2c(c1OC)CN1CCc3cc4c(cc3[C@@H]1[C@@H]2O)OCO4 | -11 | 38 | -9 | 4 | 8 | -3 | /
COCCNC(=O)C(c1cccs1)N(Cc1cccs1)C(=O)Cn1nnc2ccccc21 (stereo not given) | 8 | 11 | 3 | -5 | 6 | 2 | /
CC(=O)c1ccc(NC(=S)NCCc2cccc(Cl)c2)cc1 | -68 | 6 | 11 | -67 | 30 | 19 | /
CCOC(=O)N1CCC(N2CCN(S(=O)(=O)c3ccc4ccccc4c3)CC2)CC1 | -5 | 19 | 3 | 18 | 22 | 0 | /
O=C(/C=C/c1ccc([N+](=O)[O-])cc1)Nc1ncc([N+](=O)[O-])s1 | / | / | -5 | / | / | / | /
CC(=O)c1ccc(NC(=O)COC(=O)c2c3c(nc4ccccc24)/C(=C\c2cccs2)CCC3)cc1 | 2 | 43 | -12 | 12 | 3 | 5 | /
Cc1c(C(=O)OCc2ccccc2)[nH]c2c1C(=O)CC(c1ccco1)C2 (stereo not given) | -8 | 29 | 9 | 63* | -22 | -20 | 39
Cc1c(C(=O)Nc2ccccc2)csc1-c1ccccc1 | 6 | 9 | 3 | -266 | 61* | 28 | -195
COc1ccc(-c2csc3nc(-c4cccnc4)nc(Cl)c23)cc1OC | -14 | -47 | -1 | 19 | -13 | 5 | /
Cc1c(C(=O)Nc2cccc(Cl)c2)oc2ccc(S(=O)(=O)N3CCC4(CC3)OCCO4)cc12 | -37 | -4 | -10 | 60* | 5 | -2 | 30
COC(=O)[C@@]1(Cc2ccc(F)cc2)[C@H]2c3cc(C(=O)N(C)C)n(Cc4ccc(OC)c(OC)c4)c3C[C@H]2CN1C(=O)c1ccccc1 | -2 | 7 | 10 | -7 | -7 | 6 | /
Cc1ccc2nc3c(cc(C(=O)NCCN4CCOCC4)c(=N)n3CCCN3CCOCC3)c(=O)n2c1 | -20 | -17 | -11 | -10 | 14 | -3 | /
CC(=O)N1c2ccc(S(=O)(=O)N3CCC(C(=O)Nc4ccccn4)CC3)cc2CC1C (stereo not given) | 3 | 6 | -4 | 5 | -1 | 2 | /
Cc1ccc(OCc2nc(-c3ccccn3)no2)c(Br)c1 | -202 | -5 | 1 | -89 | 26 | 9 | /
CCOc1ccccc1NC(=O)CN(c1ccc(OC)cc1)S(=O)(=O)c1c(C)noc1C | -44 | -7 | -13 | 65* | 14 | -6 | 44
COC(=O)c1sc2ccccc2c1-n1cccc1C(=O)C(=O)Nc1ccc(Cl)cc1 | 12 | 10 | -7 | 1 | -3 | -9 | /
Cc1ccc(-c2nnc(SCc3ccccc3F)o2)cc1 | -149 | 12 | 5 | -165 | 58* | 26 | -72
CCCCn1c(N)c(N(CC)C(=O)C2CCN(C(=O)c3ccccc3C)CC2)c(=O)[nH]c1=O | 5 | / | / | 7 | / | / | /
Cc1ccc(N2C(=O)C3C4CCC(O4)C3C2=O)c(OC(F)F)c1 (stereo not given) | 12 | / | / | -2 | / | / | /
CC(c1nnnn1C1CCCCC1)N(Cc1ccccc1)Cc1cccnc1 (stereo not given) | -4 | 38 | -13 | 6 | 19 | 18 | /
O=C(NC12CC3CC(CC(C3)C1)C2)c1ccc(-c2ccc(Cl)cc2)o1 | -180 | 59* | -8 | -153 | 9 | 4 | -73
